Molecules are shown by their SMILES. Converted amounts (≈) assume the structure as drawn. Bounds are passed on as bounds.

The first data set deals with Acinetobacter baumannii. Put plainly: Antibacterial activity against Acinetobacter baumannii ARC3492 after 24 hrs by broth microdilution method. The format is functional. The settings on record: ARC3492, 24 h. The gist of the method: (§1)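 Broth microdilution per CLSI. Bacterial suspension adjusted to 1×10^6 CFU/mL in cation-adjusted Mueller–Hinton broth and mixed 1:1 with 2-fold serial compound dilutions. Plates incubated at 35 °C with shaking at 140 rpm for 24 h.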
In general terms: In broth dilution the organism is exposed to a series of concentrations in liquid medium.
Molecule `CCNC(=O)Nc1cc(-c2nc(C(F)(F)F)cs2)c(-c2cc(-c3n[nH]c(=O)o3)cnc2N2C3CCC2CN(C)C3)cn1` gave an MIC of 1 µg/mL (≈ 1.66 µM).

Another data set relates to Pseudomonas aeruginosa. Put plainly: Antibacterial activity against Pseudomonas aeruginosa ARC3729 after 24 hrs by broth microdilution method. The settings on record: ARC3729, 24 h. The format is functional. The gist of the method: (§2)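 Broth microdilution per CLSI. Bacterial suspension adjusted to 1×10^6 CFU/mL in cation-adjusted Mueller–Hinton broth and mixed 1:1 with 2-fold serial compound dilutions. Final DMSO 2.5% v/v. Plates incubated at 35 °C with shaking at 140 rpm for 24 h.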
As for `CCNC(=O)Nc1cc(-c2nc(C(F)(F)F)cs2)c(-c2cc(-c3n[nH]c(=O)o3)cnc2N2C3CCC2CN(C)C3)cn1`, the MIC stood at 4 µg/mL (≈ 6.65 µM).

The next data set concerns Acinetobacter baumannii. Put plainly: Antibacterial activity against Acinetobacter baumannii ARC3657 after 24 hrs by broth microdilution method. It counts as functional. As to conditions: ARC3657, 24 h. A digest of the protocol: as §2
Turning to `CCNC(=O)Nc1cc(-c2nc(C(F)(F)F)cs2)c(-c2cc(-c3n[nH]c(=O)o3)cnc2N2C3CCC2CN(C)C3)cn1`, the MIC turned out to be 2 µg/mL (≈ 3.32 µM).

For the next data set, the system named is Staphylococcus aureus. Put plainly: Antibacterial activity against methicillin-resistant Staphylococcus aureus USA100 after 24 hrs by broth microdilution method. The format is functional. As to conditions: USA100, 24 h. A digest of the protocol: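 Broth microdilution per CLSI. Bacterial suspensions adjusted to 1×10^6 CFU/mL in cation-adjusted Mueller–Hinton broth, mixed 1:1 with 2-fold serial compound dilutions (final DMSO 2.5% v/v). Incubation 35 °C, 140 rpm, 24 h.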
`CCNC(=O)Nc1cc(-c2nc(C(F)(F)F)cs2)c(-c2cc(-c3n[nH]c(=O)o3)cnc2N2C3CCC2CN(C)C3)cn1` displayed an MIC of less than 0.06 µg/mL.

The test system of a further data set is Klebsiella pneumoniae. Put plainly: Antibacterial activity against Klebsiella pneumoniae ARC1865 after 24 hrs by broth microdilution method. The format is functional. The settings on record: ARC1865, 24 h. The gist of the method:
as §2
The molecule `CCNC(=O)Nc1cc(-c2nc(C(F)(F)F)cs2)c(-c2cc(-c3n[nH]c(=O)o3)cnc2N2C3CCC2CN(C)C3)cn1` came in with an MIC of 32 µg/mL (≈ 53.2 µM).

A further data set concerns Escherichia coli. Put plainly: Antibacterial activity against tolC deficient Escherichia coli after 24 hrs by broth microdilution method.
Settings: not given
It counts as functional. The gist of the method:
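Broth microdilution per CLSI guidelines. Inoculum adjusted to 1×10^6 CFU/mL in cation-adjusted Mueller–Hinton broth, added 1:1 to 2-fold serial compound dilutions; final DMSO 2.5% v/v. Plates incubated 35 °C, 140 rpm, 24 h.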
Molecule `CCNC(=O)Nc1cc(-c2nc(C(F)(F)F)cs2)c(-c2cc(-c3n[nH]c(=O)o3)cnc2N2C3CCC2CN(C)C3)cn1` returned an MIC of 0.12 µg/mL (≈ 0.199 µM).

The test system of the next data set is Pseudomonas aeruginosa. Put plainly: Antibacterial activity against Pseudomonas aeruginosa ARC3611 after 24 hrs by broth microdilution method. The format is functional. As to conditions: ARC3611, 24 h. A digest of the protocol: as §2
In turn, `CCNC(=O)Nc1cc(-c2nc(C(F)(F)F)cs2)c(-c2cc(-c3n[nH]c(=O)o3)cnc2N2C3CCC2CN(C)C3)cn1` registered an MIC of 4 µg/mL (≈ 6.65 µM).

The subject of the next data set is Pseudomonas aeruginosa. Put plainly: Antibacterial activity against Pseudomonas aeruginosa ARC4063 after 24 hrs by broth microdilution method. The format is functional. As to conditions: ARC4063, 24 h. The gist of the method: as §1
Regarding `CCNC(=O)Nc1cc(-c2nc(C(F)(F)F)cs2)c(-c2cc(-c3n[nH]c(=O)o3)cnc2N2C3CCC2CN(C)C3)cn1`, 8 µg/mL (≈ 13.3 µM) was the least that counted as inhibitory (MIC).

For a further data set, the system named is Acinetobacter baumannii. Put plainly: Antibacterial activity against Acinetobacter baumannii ARC3495 after 24 hrs by broth microdilution method. It counts as functional. The settings on record: ARC3495, 24 h. The gist of the method: as §2
Regarding `CCNC(=O)Nc1cc(-c2nc(C(F)(F)F)cs2)c(-c2cc(-c3n[nH]c(=O)o3)cnc2N2C3CCC2CN(C)C3)cn1`, the MIC was determined as 0.5 µg/mL (≈ 0.831 µM).

For the next data set, the target named is DNA gyrase subunit B (Escherichia coli, UniProt P0AES6). Put plainly: Inhibition of Escherichia coli GyrB (1 to 220 residues) expressed in Escherichia coli BL21(DE3).
Settings: not given
With `CCNC(=O)Nc1cc(-c2nc(C(F)(F)F)cs2)c(-c2cc(-c3n[nH]c(=O)o3)cnc2N2C3CCC2CN(C)C3)cn1`, the IC50 is 6 nM.

For a further data set, the system named is Acinetobacter baumannii. Put plainly: Antibacterial activity against Acinetobacter baumannii ARC2675 after 24 hrs by broth microdilution method. As to conditions: ARC2675, 24 h. It counts as functional. A digest of the protocol:
as §1
`CCNC(=O)Nc1cc(-c2nc(C(F)(F)F)cs2)c(-c2cc(-c3n[nH]c(=O)o3)cnc2N2C3CCC2CN(C)C3)cn1` had an MIC of 4 µg/mL (≈ 6.65 µM).

Another data set has as its system Pseudomonas aeruginosa. Put plainly: Antibacterial activity against Pseudomonas aeruginosa ARC3511 after 24 hrs by broth microdilution method. It counts as functional. The settings on record: ARC3511, 24 h. The gist of the method:
as §1
Molecule `CCNC(=O)Nc1cc(-c2nc(C(F)(F)F)cs2)c(-c2cc(-c3n[nH]c(=O)o3)cnc2N2C3CCC2CN(C)C3)cn1` returned an MIC of 2 µg/mL (≈ 3.32 µM).

The test system of the next data set is Acinetobacter baumannii. Put plainly: Antibacterial activity against Acinetobacter baumannii ARC2779 after 24 hrs by broth microdilution method. It counts as functional. The settings on record: ARC2779, 24 h. The gist of the method: as §2
Take `CCNC(=O)Nc1cc(-c2nc(C(F)(F)F)cs2)c(-c2cc(-c3n[nH]c(=O)o3)cnc2N2C3CCC2CN(C)C3)cn1`: the MIC amounted to 1 µg/mL (≈ 1.66 µM).

The test system of a further data set is Acinetobacter baumannii. Put plainly: Antibacterial activity against Acinetobacter baumannii ARC2674 after 24 hrs by broth microdilution method. It counts as functional. As to conditions: ARC2674, 24 h. The gist of the method:
as §2
`CCNC(=O)Nc1cc(-c2nc(C(F)(F)F)cs2)c(-c2cc(-c3n[nH]c(=O)o3)cnc2N2C3CCC2CN(C)C3)cn1` registered an MIC of 4 µg/mL (≈ 6.65 µM).

Another data set concerns Acinetobacter baumannii. Put plainly: Antibacterial activity against Acinetobacter baumannii ARC3485 after 24 hrs by broth microdilution method. The format is functional. The settings on record: ARC3485, 24 h. The gist of the method:
as §2
In turn, `CCNC(=O)Nc1cc(-c2nc(C(F)(F)F)cs2)c(-c2cc(-c3n[nH]c(=O)o3)cnc2N2C3CCC2CN(C)C3)cn1` yielded an MIC of 2 µg/mL (≈ 3.32 µM).

In the next data set the test system is Acinetobacter baumannii. Put plainly: Antibacterial activity against Acinetobacter baumannii ARC3513 after 24 hrs by broth microdilution method. The format is functional. As to conditions: ARC3513, 24 h. A digest of the protocol:
as §2
`CCNC(=O)Nc1cc(-c2nc(C(F)(F)F)cs2)c(-c2cc(-c3n[nH]c(=O)o3)cnc2N2C3CCC2CN(C)C3)cn1`: the MIC was found to be 4 µg/mL (≈ 6.65 µM).

Test system in the next data set: not listed separately
Put plainly: Growth inhibition of human A549 cells.
Settings: not given
It counts as cell-based.
In turn, `CCNC(=O)Nc1cc(-c2nc(C(F)(F)F)cs2)c(-c2cc(-c3n[nH]c(=O)o3)cnc2N2C3CCC2CN(C)C3)cn1` displayed a GI50 of more than 40000 nM.

The next data set has as its system Acinetobacter baumannii. Put plainly: Antibacterial activity against Acinetobacter baumannii ARC2782 after 24 hrs by broth microdilution method. The format is functional. As to conditions: ARC2782, 24 h. A digest of the protocol: as §2
As to `CCNC(=O)Nc1cc(-c2nc(C(F)(F)F)cs2)c(-c2cc(-c3n[nH]c(=O)o3)cnc2N2C3CCC2CN(C)C3)cn1`, the MIC turned out to be 1 µg/mL (≈ 1.66 µM).

The next data set concerns Acinetobacter baumannii. Put plainly: Antibacterial activity against Acinetobacter baumannii ARC3493 after 24 hrs by broth microdilution method. The format is functional. As to conditions: ARC3493, 24 h. A digest of the protocol: as §2
Regarding `CCNC(=O)Nc1cc(-c2nc(C(F)(F)F)cs2)c(-c2cc(-c3n[nH]c(=O)o3)cnc2N2C3CCC2CN(C)C3)cn1`, 1 µg/mL (≈ 1.66 µM) was the least that counted as inhibitory (MIC).

A further data set concerns Acinetobacter baumannii. Put plainly: Antibacterial activity against Acinetobacter baumannii ARC2728 after 24 hrs by broth microdilution method. The format is functional. As to conditions: ARC2728, 24 h. The gist of the method: as §2
For `CCNC(=O)Nc1cc(-c2nc(C(F)(F)F)cs2)c(-c2cc(-c3n[nH]c(=O)o3)cnc2N2C3CCC2CN(C)C3)cn1`, inhibition of growth (MIC) required 1 µg/mL (≈ 1.66 µM).

In a further data set the test system is Pseudomonas aeruginosa. Put plainly: Antibacterial activity against Pseudomonas aeruginosa ARC3727 after 24 hrs by broth microdilution method. The format is functional. The settings on record: ARC3727, 24 h. The gist of the method:
as §1
`CCNC(=O)Nc1cc(-c2nc(C(F)(F)F)cs2)c(-c2cc(-c3n[nH]c(=O)o3)cnc2N2C3CCC2CN(C)C3)cn1` gave an MIC of 4 µg/mL (≈ 6.65 µM).

Another data set concerns Escherichia coli. Put plainly: Antibacterial activity against Escherichia coli after 24 hrs by broth microdilution method. The format is functional.
Settings: not given
A digest of the protocol:
as §2
Molecule `CCNC(=O)Nc1cc(-c2nc(C(F)(F)F)cs2)c(-c2cc(-c3n[nH]c(=O)o3)cnc2N2C3CCC2CN(C)C3)cn1` yielded a minimum inhibitory concentration (MIC) of 1.2 µg/mL (≈ 1.99 µM).

One may read the MIC as the lowest concentration found to suppress growth. A high value points to weaker potency. For orientation: IC50 means the concentration needed to halve the response being measured. The GI50 is the concentration that inhibits growth by half. Read a low GI50 as greater sensitivity of the cells.

Source of the values: ChEMBL document CHEMBL4270612, “Discovery of dual GyrB/ParE inhibitors active against Gram-negative bacteria” (Eur J Med Chem, 2018).
